Measurements published in ChEMBL document CHEMBL1148485, “Synthesis and biological evaluation of new selective cytotoxic cyclolignans derived from podophyllotoxin” (J Med Chem, 2004).

Columns and labels:
HeLa [1] = assay: Tested for effect of compound on G0/G1 cell cycle phase and apoptosis in HeLa cells at a dose of 10E-6 for 48 hr; type: functional, Homo sapiens
Procedure, shortened: (§1)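 HeLa cells were grown in DMEM with 10% heat-inactivated FCS and 2 mM L-glutamine at 37 °C in 5% CO2. They were exposed to 10^-6 to 10^-8 M for 24, 48 or 72 h. Then (3-5)×10^5 cells were fixed overnight in 70% ethanol at 4 °C, PBS-washed, and given 1 mg/mL RNase A plus 20 µg/mL propidium iodide for 1 h at room temperature. DNA content was read by flow cytometry. Sub-G1 (hypodiploid) % counted as apoptotic. Untreated controls were run in parallel. Representative of three independent experiments.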

HeLa [2] = assay: Tested for effect of compound on G0/G1 cell cycle phase and apoptosis in HeLa cells at a dose of 10E-7 for 48 hr; type: functional, Homo sapiens; procedure, shortened: as §1
HeLa [3] = assay: Tested for effect of compound on Sub-G1 cell cycle phase and apoptosis in HeLa cells at a dose of 10E-6 for 72 hr; type: functional, Homo sapiens
Procedure, shortened: (§2)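 HeLa cells grown in DMEM with 10% heat-inactivated FCS, 2 mM L-glutamine, penicillin and gentamicin at 37 °C, 5% CO2. Exposed to compound at 10^-6 to 10^-8 M for 24, 48 or 72 h, untreated controls run in parallel. (3-5) × 10^5 cells fixed overnight in 70% ethanol at 4 °C, then RNase A plus propidium iodide. Phase fractions measured by flow cytometry, with sub-G1 (hypodiploid) cells counted as apoptotic. Three independent experiments.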

HeLa [4] = assay: Tested for effect of compound on Sub-G1 cell cycle phase and apoptosis in HeLa cells at a dose of 10E-8 for 72 hr; type: functional, Homo sapiens; procedure, shortened: as §2
HeLa [5] = assay: Tested for effect of compound on S cell cycle phase and apoptosis in HeLa cells at a dose of 10E-7 for 72 hr; type: functional, Homo sapiens; procedure, shortened: as §2
HeLa [6] = assay: Tested for effect of compound on S cell cycle phase and apoptosis in HeLa cells at a dose of 10E-6 for 72 hr; type: functional, Homo sapiens; procedure, shortened: as §2
HeLa [7] = assay: Tested for effect of compound on Sub-G1 cell cycle phase and apoptosis in HeLa cells at a dose of 10E-8 for 24 hr; type: functional, Homo sapiens; procedure, shortened: as §2
HeLa [8] = assay: Tested for effect of compound on G2/M cell cycle phase and apoptosis in HeLa cells at a dose of 10E-6 for 72 hr; type: functional, Homo sapiens; procedure, shortened: as §2
HeLa [9] = assay: Tested for effect of compound on S cell cycle phase and apoptosis in HeLa cells at a dose of 10E-8 for 48 hr; type: functional, Homo sapiens; procedure, shortened: as §2
HeLa [10] = assay: Tested for effect of compound on Sub-G1 cell cycle phase and apoptosis in HeLa cells at a dose of 10E-7 for 48 hr; type: functional, Homo sapiens; procedure, shortened: as §2
HeLa [11] = assay: Tested for effect of compound on G0/G1 cell cycle phase and apoptosis in HeLa cells at a dose of 10E-7 for 24 hr; type: functional, Homo sapiens; procedure, shortened: as §1
HeLa [12] = assay: Tested for effect of compound on G2/M cell cycle phase and apoptosis in HeLa cells at a dose of 10E-8 for 48 hr; type: functional, Homo sapiens; procedure, shortened: as §2
HeLa [13] = assay: Tested for effect of compound on S cell cycle phase and apoptosis in HeLa cells at a dose of 10E-8 for 24 hr; type: functional, Homo sapiens; procedure, shortened: as §2
HeLa [14] = assay: Tested for effect of compound on Sub-G1 cell cycle phase and apoptosis in HeLa cells at a dose of 10E-6 for 48 hr; type: functional, Homo sapiens; procedure, shortened: as §2
HeLa [15] = assay: Tested for effect of compound on G2/M cell cycle phase and apoptosis in HeLa cells at a dose of 10E-7 for 72 hr; type: functional, Homo sapiens; procedure, shortened: as §2
SK-MEL-28 = assay: Tested in vitro for antineoplastic activity against MEL-28 (human melanoma) tumor cell line; type: functional, cell-based
Procedure, shortened: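 MEL-28 cells seeded at 2 × 10^4 cells/well in MEM–10% FCS containing graded compound concentrations. Incubated 4 days at 37 °C, 10% CO2, 98% humidity. Stained with crystal violet and inhibition judged against untreated controls, which were kept in exponential growth. Mean of duplicate wells.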

HeLa [16] = assay: Tested for effect of compound on G0/G1 cell cycle phase and apoptosis in HeLa cells at a dose of 10E-8 for 24 hr; type: functional, Homo sapiens; procedure, shortened: as §1
HeLa [17] = assay: Tested for effect of compound on Sub-G1 cell cycle phase and apoptosis in HeLa cells at a dose of 10E-7 for 72 hr; type: functional, Homo sapiens; procedure, shortened: as §2
HeLa [18] = assay: Tested for effect of compound on Sub-G1 cell cycle phase and apoptosis in HeLa cells at a dose of 10E-8 for 48 hr; type: functional, Homo sapiens; procedure, shortened: as §2
HeLa [19] = assay: Tested for effect of compound on G0/G1 cell cycle phase and apoptosis in HeLa cells at a dose of 10E-8 for 72 hr; type: functional, Homo sapiens; procedure, shortened: as §1
[20] = Selectivity index is the ratio of IC50 of P-388 cell line to that of HT-29; type: functional
HeLa [21] = assay: Tested for effect of compound on G2/M cell cycle phase and apoptosis in HeLa cells at a dose of 10E-7 for 48 hr; type: functional, Homo sapiens; procedure, shortened: as §2
P388 = assay: Tested in vitro for antineoplastic activity against P-388 (lymphoid neoplasm from DBA/2 mouse) tumor cell line; type: functional, cell-based
Procedure, shortened: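 P-388 cells seeded at 1 × 10^4 cells/well in MEM–10% FCS containing graded compound concentrations. Incubated 4 days at 37 °C, 10% CO2, 98% humidity. Inhibition scored by inverted microscopy against untreated controls, which were kept in exponential growth. Mean of duplicate wells.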

A549 = assay: In vitro cytotoxicity against A-549 (human lung carcinoma) cell line.; type: functional, cell-based; conditions: Homo sapiens, A549
HeLa [22] = assay: Tested for effect of compound on G0/G1 cell cycle phase and apoptosis in HeLa cells at a dose of 10E-7 for 72 hr; type: functional, Homo sapiens; procedure, shortened: as §1
HT-29 = assay: In vitro cytotoxicity against HT-29 (human colon carcinoma) cell line.; type: functional, cell-based; conditions: Homo sapiens, HT-29
HeLa [23] = assay: Tested for effect of compound on G0/G1 cell cycle phase and apoptosis in HeLa cells at a dose of 10E-6 for 72 hr; type: functional, Homo sapiens; procedure, shortened: as §1
HeLa [24] = assay: Tested for effect of compound on G2/M cell cycle phase and apoptosis in HeLa cells at a dose of 10E-6 for 24 hr; type: functional, Homo sapiens; procedure, shortened: as §1
HeLa [25] = assay: Tested for effect of compound on G2/M cell cycle phase and apoptosis in HeLa cells at a dose of 10E-8 for 72 hr; type: functional, Homo sapiens; procedure, shortened: as §2
HeLa [26] = assay: Tested for effect of compound on S cell cycle phase and apoptosis in HeLa cells at a dose of 10E-7 for 24 hr; type: functional, Homo sapiens; procedure, shortened: as §2
HeLa [27] = assay: Tested for effect of compound on G2/M cell cycle phase and apoptosis in HeLa cells at a dose of 10E-7 for 24 hr; type: functional, Homo sapiens; procedure, shortened: as §2
HeLa [28] = assay: Tested for effect of compound on S cell cycle phase and apoptosis in HeLa cells at a dose of 10E-8 for 72 hr; type: functional, Homo sapiens; procedure, shortened: as §2
HeLa [29] = assay: Tested for effect of compound on S cell cycle phase and apoptosis in HeLa cells at a dose of 10E-6 for 24 hr; type: functional, Homo sapiens; procedure, shortened: as §2
HeLa [30] = assay: Tested for effect of compound on G0/G1 cell cycle phase and apoptosis in HeLa cells at a dose of 10E-8 for 48 hr; type: functional, Homo sapiens; procedure, shortened: as §1
HeLa [31] = assay: Tested for effect of compound on G2/M cell cycle phase and apoptosis in HeLa cells at a dose of 10E-6 for 48 hr; type: functional, Homo sapiens; procedure, shortened: as §1
HeLa [32] = assay: Tested for effect of compound on Sub-G1 cell cycle phase and apoptosis in HeLa cells at a dose of 10E-6 for 24 hr; type: functional, Homo sapiens; procedure, shortened: as §2
HeLa [33] = assay: Tested for effect of compound on S cell cycle phase and apoptosis in HeLa cells at a dose of 10E-7 for 48 hr; type: functional, Homo sapiens; procedure, shortened: as §2
HeLa [34] = assay: Tested for effect of compound on G0/G1 cell cycle phase and apoptosis in HeLa cells at a dose of 10E-6 for 24 hr; type: functional, Homo sapiens; procedure, shortened: as §1
HeLa [35] = assay: Tested for effect of compound on G2/M cell cycle phase and apoptosis in HeLa cells at a dose of 10E-8 for 24 hr; type: functional, Homo sapiens; procedure, shortened: as §2
HeLa [36] = assay: Tested for effect of compound on S cell cycle phase and apoptosis in HeLa cells at a dose of 10E-6 for 48 hr; type: functional, Homo sapiens; procedure, shortened: as §2
HeLa [37] = assay: Tested for effect of compound on Sub-G1 cell cycle phase and apoptosis in HeLa cells at a dose of 10E-7 for 24 hr; type: functional, Homo sapiens; procedure, shortened: as §2

COC(=O)[C@@H]1C(C=O)=Cc2cc3c(cc2[C@H]1c1cc(OC)c(OC)c(OC)c1)OCO3
Activity (HeLa [1]): 17%
Activity (HeLa [2]): 11.2%
Activity (HeLa [3]): 58.9%
Activity (HeLa [4]): 3.1%
Activity (HeLa [5]): 17.3%
Activity (HeLa [6]): 17.5%
Activity (HeLa [7]): 1.4%
Activity (HeLa [8]): 9.5%
Activity (HeLa [9]): 10.1%
Activity (HeLa [10]): 10.9%
Activity (HeLa [11]): 8.1%
Activity (HeLa [12]): 29.7%
Activity (HeLa [13]): 16.2%
Activity (HeLa [14]): 28.9%
Activity (HeLa [15]): 17.5%
IC50 (SK-MEL-28): 230 nM
Activity (HeLa [16]): 58.1%
Activity (HeLa [17]): 50.1%
Activity (HeLa [18]): 1.5%
Activity (HeLa [19]): 47.4%
Selectivity index [20]: 19
Activity (HeLa [21]): 68.2%
IC50 (P388): 230 nM
IC50 (A549): 120 nM
Activity (HeLa [22]): 15.1%
IC50 (HT-29): 12 nM
Activity (HeLa [23]): 14.1%
Activity (HeLa [24]): 96%
Activity (HeLa [25]): 39.3%
Activity (HeLa [26]): 10.4%
Activity (HeLa [27]): 80.1%
Activity (HeLa [28]): 10.2%
Activity (HeLa [29]): 1.7%
Activity (HeLa [30]): 58.7%
Activity (HeLa [31]): 44.8%
Activity (HeLa [32]): 1.1%
Activity (HeLa [33]): 9.7%
Activity (HeLa [34]): 1.2%
Activity (HeLa [35]): 24.3%
Activity (HeLa [36]): 9.3%
Activity (HeLa [37]): 1.4%
